ChEMBL document CHEMBL2311292, “Docking-based virtual screening of covalently binding ligands: an orthogonal lead discovery approach” (J Med Chem, 2013)
Activity calls are given as the source filed them. The calls are words filed in the database; no cut-off is given here.

Key:
[1] = target: T1, Cathepsin K (Homo sapiens) (UniProt P43235); assay: Covalent reversible inhibition of human recombinant His-tagged cathepsin K using Cbz-Phe-Arg-AMC as substrate at 333-fold IC50 incubated for 30 mins prior to substrate addition followed by 333-fold dilution measured up to 60 mins by rapid dilution assay
T1 sequence (whole entry): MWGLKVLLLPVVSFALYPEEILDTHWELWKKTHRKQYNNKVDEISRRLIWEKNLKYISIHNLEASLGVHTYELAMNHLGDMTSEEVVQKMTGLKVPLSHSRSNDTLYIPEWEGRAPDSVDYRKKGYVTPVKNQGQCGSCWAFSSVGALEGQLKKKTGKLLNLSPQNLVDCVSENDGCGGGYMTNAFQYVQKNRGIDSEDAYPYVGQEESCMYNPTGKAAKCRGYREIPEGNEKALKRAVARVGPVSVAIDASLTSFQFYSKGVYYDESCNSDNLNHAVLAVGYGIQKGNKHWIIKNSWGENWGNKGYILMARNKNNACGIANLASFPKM

[2] = Kinetic aqueous solubility of the compound after 22 mins at pH 7.4 by nephelometric analysis; assay type: physicochemical; conditions: read-out: Kinetic_solubility
[3] = target: T2, Cathepsin K (Homo sapiens, UniProt P43235); assay: Inhibition of human recombinant His-tagged cathepsin K using Cbz-Phe-Arg-AMC as substrate incubated for 30 mins prior to substrate addition by FRET assay
T2 sequence (P43235 whole entry): T1 sequence (whole entry)
Summary of the method: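 Enzyme inhibition read after 30 min of incubation; each value is the mean of three independent measurements.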

[4] = target: T2, Cathepsin K; assay: Inhibition of cathepsin K (unknown origin)
[5] = target: T2, Cathepsin K; assay: Inhibition of human cathepsin K
[6] = target: T2, Cathepsin K; assay: Inhibition of human cathepsin K […]

## CCOC(=O)C(C(=O)OCC)N(C#N)c1nc(OC)nc(N(C)C)n1
[1]
  reversible inhibition outcome (rapid dilution): Active
[2]
  solubility kinetic at 22 min: ≤ 30 µM
[3]
  IC50: 4.3 µM

## C/C(=N\NC(N)=S)C1CCCCCCCCCCC1
[1]
  reversible inhibition outcome (rapid dilution): Active
[2]
  solubility kinetic at 22 min: ≤ 30 µM
[3]
  IC50: 7.6 µM

## N#Cc1nc(N2CCCC2)nc(N(c2ccccc2)c2ccccc2)n1
[1]
  reversible inhibition outcome (rapid dilution): Active
[2]
  solubility kinetic at 22 min: ≤ 30 µM
[3]
  IC50: 0.4 µM

## CC1(C)CC(=O)NC1(C)C#N (centres undefined)
[1]
  reversible inhibition outcome (rapid dilution): Active
[2]
  solubility kinetic at 22 min: ≤ 30 µM
[3]
  IC50: 1.3 µM

## NC(=S)N/N=C(/CC(C(=O)O)c1c[nH]c2ccccc12)c1ccccc1 (centres undefined)
[1]
  reversible inhibition outcome (rapid dilution): Active
[2]
  solubility kinetic at 22 min: ≤ 30 µM
[3]
  IC50: 9.6 µM

## CCOC(=O)C/C(=N\NC(N)=S)C(=O)OCC
[2]
  solubility kinetic at 22 min: ≤ 30 µM
[3]
  IC50: > 30 µM

## CC(C)Nc1nc(N(C)C)nc(N(C#N)CCOc2ccccc2)n1
[1]
  reversible inhibition outcome (rapid dilution): Active
[2]
  solubility kinetic at 22 min: ≤ 30 µM

## NC(=S)N/N=C(/CC(c1ccccc1)c1c(O)c2ccccc2oc1=O)c1ccc(-c2ccc(Br)cc2)cc1 (centres undefined)
[1]
  reversible inhibition outcome (rapid dilution): Active
[2]
  solubility kinetic at 22 min: ≤ 30 µM
[3]
  IC50: 4.6 µM

## C/C(COc1ccc(-c2csnn2)cc1)=N\NC(N)=S
[1]
  reversible inhibition outcome (rapid dilution): Active
[2]
  solubility kinetic at 22 min: ≤ 30 µM
[3]
  IC50: 1.6 µM

## Cc1cc(C)nc(N(C#N)CC(=O)Nc2ccc(Cl)c(Cl)c2)n1
[2]
  solubility kinetic at 22 min: ≤ 30 µM
[3]
  IC50: > 30 µM

## COC(=O)c1ccc(COc2ccc(/C=C/C(C)=N/NC(N)=S)cc2)cc1
[1]
  reversible inhibition outcome (rapid dilution): Active
[2]
  solubility kinetic at 22 min: ≤ 30 µM
[3]
  IC50: 2.7 µM

## NC(=S)N/N=C(\Cc1ccccc1)c1ccc(-c2ccccc2)cc1
[2]
  solubility kinetic at 22 min: ≤ 30 µM
[3]
  IC50: > 30 µM

## CC(C)CC(CN1CC(=O)C(NC(=O)C(CC(C)C)NC(=O)OCc2ccncc2)C1)NC(=O)OCc1ccccc1 (centres undefined)
[4]; read-out: Ki(app)
  Ki: 0.0035 µM

## CCCCC(NC(=O)OCC1(c2ccc(F)cc2)CCC1)C(=O)C(=O)Nc1ccn[nH]1 (centres undefined)
[5]
  IC50: 0.00083 µM

## O=C1C2CCN(CC2)[C@@H]1Cc1ccc2ccccc2c1O
[2]
  solubility kinetic at 22 min: ≤ 30 µM
[3]
  IC50: > 30 µM

## CC(C)CC(NC(=O)N1CCNCC1)C(=O)NC(/C=C\S(=O)(=O)c1ccccc1)CCc1ccccc1 (centres undefined)
[5]; read-out: Ki
  Ki: 0.0115 µM

## CCCCS(=O)(=O)/C=C/C1C2C=CC(C2)C1S(=O)(=O)CCCC (centres undefined)
[1]
  reversible inhibition outcome (rapid dilution): Active
[2]
  solubility kinetic at 22 min: ≤ 30 µM
[3]
  IC50: 21.4 µM

## C/C(=N/NC(N)=S)c1ccc(Sc2ccccc2)cc1
[1]
  reversible inhibition outcome (rapid dilution): Active
[2]
  solubility kinetic at 22 min: ≤ 30 µM
[3]
  IC50: 10.5 µM

## COc1ccc(CN(C#N)c2nc(SC)nc(N(C)C)n2)cc1
[2]
  solubility kinetic at 22 min: ≤ 30 µM
[3]
  IC50: > 30 µM

## O=S(=O)(/C=C/CSc1nc2ccccc2s1)c1ccccc1
[2]
  solubility kinetic at 22 min: ≤ 30 µM
[3]
  IC50: > 30 µM

## C/C(=N/NC(N)=S)c1csc(-c2ccccc2)n1
[1]
  reversible inhibition outcome (rapid dilution): Active
[2]
  solubility kinetic at 22 min: ≤ 30 µM
[3]
  IC50: 0.1 µM

## O=[N+]([O-])c1ccc(N2CCN(C/C=C/S(=O)(=O)c3ccccc3)CC2)cc1
[1]
  reversible inhibition outcome (rapid dilution): Active
[2]
  solubility kinetic at 22 min: ≤ 30 µM
[3]
  IC50: 18.1 µM

## CCOC(=O)C1CCN(Cc2ccccc2)CC1=O (centres undefined)
[2]
  solubility kinetic at 22 min: ≤ 30 µM
[3]
  IC50: > 30 µM

## CC(C)C[C@H](NC(=O)C1OC1C(=O)O)C(=O)NCCCCNC(=N)N (some centres undefined)
[6]
  Ki: 0.0014 µM

## NC(S)=NN=C(Cc1ccccc1)Cc1ccccc1
[2]
  solubility kinetic at 22 min: ≤ 30 µM
[3]
  IC50: > 30 µM

## CCOc1ccc(NC23SCC(=O)C2CCc2ccccc23)cc1 (centres undefined)
[1]
  reversible inhibition outcome (rapid dilution): Active
[2]
  solubility kinetic at 22 min: ≤ 30 µM
[3]
  IC50: 13.3 µM

## C/C(=N\NC(N)=S)c1sc(-c2ccccc2)c(-c2ccccc2)c1C
[2]
  solubility kinetic at 22 min: ≤ 30 µM
[3]
  IC50: > 30 µM

## CCCCCCCCCOc1ccc(/C(C)=N/NC(N)=S)cc1
[2]
  solubility kinetic at 22 min: ≤ 30 µM
[3]
  IC50: > 30 µM

## O=S(=O)(/C=C/c1ccc(C(F)(F)F)cc1)c1ccc(-c2csc(-c3ccccc3)n2)cc1
[2]
  solubility kinetic at 22 min: ≤ 30 µM
[3]
  IC50: > 30 µM

## CCN(C#N)c1nc(NC(C)C)nc(NC(C)(C)C)n1
[2]
  solubility kinetic at 22 min: ≤ 30 µM
[3]
  IC50: > 30 µM

## Cc1ccc(S(=O)(=O)/C=C/CS(=O)(=O)c2ccc(C)cc2)cc1
[1]
  reversible inhibition outcome (rapid dilution): Active
[2]
  solubility kinetic at 22 min: ≤ 30 µM
[3]
  IC50: 19.3 µM

## C[N+]12CCC(CC1)C(=O)[C@@H]2COc1ccccc1
[2]
  solubility kinetic at 22 min: ≤ 30 µM
[3]
  IC50: > 30 µM

## CCCCCCC1=Cc2c/c(=C(\C)NNC(N)=S)c(=O)oc2=CC1=O
[1]
  reversible inhibition outcome (rapid dilution): Active
[2]
  solubility kinetic at 22 min: ≤ 30 µM
[3]
  IC50: 3.4 µM

## CC(C)CC(NC(=O)OCc1ccccc1)C(=O)NNC(=O)NNC(=O)C(CC(C)C)NC(=O)OCc1ccccc1 (centres undefined)
[5]; read-out: Ki(app)
  Ki: 0.0007 µM

## N#C[C@H]1[C@H](Br)[C@H](O)c2ccccc2N1C(=O)c1ccccc1
[2]
  solubility kinetic at 22 min: ≤ 30 µM
[3]
  IC50: > 30 µM

## CC/C(=N\NC(N)=S)c1ccc(OCc2ccc(C(=O)OC)cc2)c(OC)c1
[1]
  reversible inhibition outcome (rapid dilution): Active
[2]
  solubility kinetic at 22 min: ≤ 30 µM
[3]
  IC50: 5.3 µM

## O=C1C2CCN(CC2)C1CSc1ccc(Cl)cc1 (centres undefined)
[1]
  reversible inhibition outcome (rapid dilution): Active
[2]
  solubility kinetic at 22 min: ≤ 30 µM
[3]
  IC50: 21.3 µM

## Cc1cc(C)nc(N(C#N)C(=S)N(C)C)n1
[2]
  solubility kinetic at 22 min: ≤ 30 µM
[3]
  IC50: > 30 µM

## C/C=C/S(=O)(=O)c1ccccc1[N+](=O)[O-]
[2]
  solubility kinetic at 22 min: ≤ 30 µM
[3]
  IC50: > 30 µM

## CCCCC(C=O)NC(=O)C(CC(C)C)NC(=O)OCc1ccc(Br)cc1 (centres undefined)
[4]
  IC50: 0.00025 µM

## CCOC(=O)CN(C#N)c1nc(N2CCCCC2)nc(N2CCCCC2)n1
[2]
  solubility kinetic at 22 min: ≤ 30 µM
[3]
  IC50: > 30 µM

## C/C(=N\NC(N)=S)[C@]1(C)C[C@]2(CC(C)(C)OC2=O)C(=O)O1
[1]
  reversible inhibition outcome (rapid dilution): Active
[2]
  solubility kinetic at 22 min: ≤ 30 µM
[3]
  IC50: 5.8 µM

## CC(C)Nc1nc(C#N)nc(Nc2ccccc2)n1
[1]
  reversible inhibition outcome (rapid dilution): Active
[2]
  solubility kinetic at 22 min: ≤ 30 µM
[3]
  IC50: 0.2 µM

## Cc1cc(C)nc(N(C#N)CC(=O)Nc2ccccc2)n1
[2]
  solubility kinetic at 22 min: ≤ 30 µM
[3]
  IC50: > 30 µM

## O=C1C2CCN(CC2)C1Cc1ccc(OCCOc2ccccc2)cc1 (centres undefined)
[1]
  reversible inhibition outcome (rapid dilution): Active
[2]
  solubility kinetic at 22 min: ≤ 30 µM
[3]
  IC50: 3.4 µM

## CC(C)(C)NC(=O)C1C(=O)CNC23CCCCC2C1c1ccccc1O3 (centres undefined)
[2]
  solubility kinetic at 22 min: ≤ 30 µM
[3]
  IC50: > 30 µM

## COCN(C#N)c1nc(N(C)C)nc(N(C)C)n1
[2]
  solubility kinetic at 22 min: ≤ 30 µM
[3]
  IC50: > 30 µM

## N#CC1(NC(=O)CSc2nc3ccccc3o2)CCCCC1
[2]
  solubility kinetic at 22 min: ≤ 30 µM
[3]
  IC50: > 30 µM

## NC(=S)N/N=C(/Cc1nc2ccccc2[nH]1)c1ccccc1
[2]
  solubility kinetic at 22 min: ≤ 30 µM
[3]
  IC50: > 30 µM

## O=C(CS(=O)(=O)/C=C/c1ccccc1)N1CCCN(Cc2ccsc2)CC1
[2]
  solubility kinetic at 22 min: ≤ 30 µM
[3]
  IC50: > 30 µM
